Measurements reported in PMC9357092 (Clinical Cancer Research, 2022).
Where “and” joins values, the source holds several entries; their conditions need not be identical. Equal values may be shown once. Read-outs that look alike come from different tables or passages of the source. Values belong to the molecule of their own block, whether it stands above or below them.

Columns and labels:
[1] = Bidirectional transwell permeability, parental MDCKII monolayer; assay type: in vitro ADME; conditions: dog, MDCK, pH 7.4, Intrinsic passive transcellular permeability (Papp,A-B/λ), unbound and unionized drug
[2] = tested on: HER2-positive breast cancer; conditions: cited from earlier work; for Cumulative incidence of intervention for CNS metastases: NALA phase III, each drug plus capecitabine, P = 0.043; for CNS objective response rate, monotherapy: pretreated HER2-positive breast cancer patients with progressive brain metastases
[3] = Observed clinical plasma, CSF and brain metastasis pharmacokinetics in patients; assay type: in vivo, human
[4] = Binding to human brain tissue; assay type: in vitro ADME; conditions: pooled human brain tissue
[5] = Binding to human plasma proteins; assay type: in vitro ADME; conditions: pooled human plasma
[6] = In vitro metabolism in pooled human liver microsomes; assay type: in vitro ADME
Outline: (§1)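 Test compound (0.5 to 50 μmol/L) incubated with pooled human microsomes (0.4 mg/mL) at 37°C for 30 minutes. Overall drug disappearance velocity plotted against initial concentration and fitted to the Michaelis–Menten equation by nonlinear regression. Intrinsic clearance was taken as Vmax/Km.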

[7] = In vitro metabolism in pooled human intestine microsomes; assay type: in vitro ADME
Outline: as §1

[8] = molecular target: HER2 kinase; conditions: read-out: IC50 for inhibition of HER2 kinase; ADP-Glo assay; cited from earlier work
[9] = Whole-body-4Brain PBPK model simulation of plasma and CNS pharmacokinetics; design: species or system human; conditions: PBPK input; for fa: assigned based on observed data; for Ka: first-order absorption rate constant; for Ka / Lag time: observed
[10] = cited from earlier work; for Observed CSF concentration (mean) / Observed CSF Kp,uu, geometric mean: 13 patients; for Observed CSF concentration (mean): 300 mg twice daily with trastuzumab and capecitabine, 2-5 hours postdosing
[11] = Blood-to-plasma partition ratio; assay type: in vitro ADME; conditions: blood and plasma
[12] = design: species or system human; conditions: IVIVE predicted

Papp A→B at 1 h, 1 μmol/L [1]: 4.14 ×10⁻⁶ cm/s | Estimated CSF Kp,uu from observed data ([3]; two patients, assuming fraction unbound in plasma 0.014, data of ref 27): 0.092 | fraction unbound [4]: 0.0004 | fraction unbound [5]: 0.014 | microsomal CLint [6]: 22.8 µL/min/mg | microsomal CLint [7]: 5.66 µL/min/mg
SMILES: CS(=O)(=O)CCNCc1ccc(-c2ccc3ncnc(Nc4ccc(OCc5cccc(F)c5)c(Cl)c4)c3c2)o1 [lapatinib]
Cumulative incidence of intervention for CNS metastases [2]: 29.2% | CNS response rate, combined with stereotactic radiosurgery [2]: 75% | CNS response rate, combined with whole-brain radiation therapy [2]: 79% | CNS objective response rate, monotherapy [2]: 6%

SMILES: CCOc1cc2ncc(C#N)c(Nc3ccc(OCc4ccccn4)c(Cl)c3)c2cc1NC(=O)/C=C/CN(C)C [neratinib]
IC50 [8]: […] | Papp A→B at 1 h, 1 μmol/L [1]: […] | Disease-free survival vs placebo, HR ([2]; ExteNET, 240 mg once daily, 1 year, 95% CI 0.46-0.84): 0.63 | Cumulative incidence of CNS metastases vs placebo ([2]; ExteNET, 240 mg once daily, 1 year): no statistically significant difference | Cumulative incidence of intervention for CNS metastases [2]: 22.8% | Time to CNS metastases, hazard ratio ([2]; NEfERT-T, neratinib plus paclitaxel vs trastuzumab plus paclitaxel, 95% CI 0.26-0.78): […] | Incidence of symptomatic or progressive CNS recurrence ([2]; NEfERT-T, neratinib plus paclitaxel vs trastuzumab plus paclitaxel): 8.3% | CNS objective response rate, monotherapy [2]: 8% | Unbound plasma concentration corresponding to observed total ([3]; 2 patients, assuming fraction unbound in plasma 0.007, data of ref 28): 0.43 nM and 0.67 nM | fa [9]: 0.2 | Ka [9]: 0.25 | Lag time [9]: 0.8 h | Observed total plasma concentration ([10]; 2 patients, 240 mg once daily): […] | fraction unbound [4]: 0.004 | blood plasma ratio [11]: […] | fraction unbound [5]: […] | microsomal CLint [6]: 39 µL/min/mg | microsomal CLint [7]: 24.6 µL/min/mg | Ratio of BBB passive clearance (PSB) to active efflux clearance (CLefflux,BBB) [12]: […]

SMILES: Cc1cc(Nc2ncnc3ccc(NC4=NC(C)(C)CO4)cc23)ccc1Oc1ccn2ncnc2c1 [tucatinib]
IC50 [8]: 6.9 nM | Papp A→B at 1 h, 1 μmol/L [1]: 13.3 ×10⁻⁶ cm/s | Risk of intracranial progression or death, HR ([2]; HER2CLIMB, tucatinib added to trastuzumab and capecitabine, 95% CI 0.22-0.48): 0.32 | Risk of death, HR ([2]; HER2CLIMB, tucatinib added to trastuzumab and capecitabine, 95% CI 0.40-0.85): 0.58 | fa [9]: 0.5 | Ka [9]: 0.8 | Lag time [9]: 0.6 h | Observed CSF concentration (mean) ([10]; cycle 1 day 1): 10.9 nmol/L | Observed CSF concentration (mean) ([10]; cycle 2 day 1): 21.6 nmol/L | Observed CSF Kp,uu, geometric mean ([10]; cycle 1 day 1): 0.51 | Observed CSF Kp,uu, geometric mean ([10]; cycle 2 day 1): 0.76 | fraction unbound [4]: 0.015 | blood plasma ratio [11]: 0.93 | fraction unbound [5]: 0.03 | microsomal CLint [6]: 41.8 µL/min/mg | microsomal CLint [7]: 4.5 µL/min/mg | Ratio of BBB passive clearance (PSB) to active efflux clearance (CLefflux,BBB) [12]: 0.83
